# Bioassay records deposited in PubChem by several laboratories.
# Sampled rows, rich in hits. Any-hit rate of the full collection: about 4.3%.
# SMARCA2 activ: activators of SMARCA2 function; MG213 cells, MMTV-luciferase reporter, dexamethasone, overnight; activation, % at 9.1 µM; actives 1% (n = 370,000); AID 652017; in the data active = activation above about 7.8%;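 note: 0% = vehicle wells and 100% = reference activator wells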
# Hep lipid drop: modulators of hepatic lipid droplet formation; inhibition, % at 6.5 µM; AML12 mouse hepatocytes, oleate lipid droplets, BODIPY imaging; actives 0.4% (n = 240,000);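 active = lipid droplet intensity inhibited by at least 50%, with more than 500 cells counted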
#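 Technique: fluorescence imaging, 20x objective, two fields per well / Assay system: AML12 hepatocytes (mouse) / Measure: % inhibition of lipid droplet signal / Doses: 6.5 µM single-point dosing / Incubation: overnight exposure / Reagent: 100 µM oleic acid challenge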
# AHR act: human AHR activation | activation, % at 5 µM | AID 2796 | AHR-responsive luciferase reporter cells, luminescence | actives 2.5% (n = 320,000) | P35869; in the data active = activation above about 47%;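 note: 0% = vehicle wells and 100% = reference agonist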
# Yeast superoxide: lowers age-related superoxide in aged yeast cells; S. cerevisiae aged cells, superoxide DHE fluorescence; hits give low values; AID 2690; actives 0.18% (n = 330,000); superoxide response (% of plate mean), % at 10 µM;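 active = superoxide response under a set limit, about three screen SD below normal, cut at about 65% in these data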;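 note: yeast aged for seven days with compound at 30 °C before DHE staining; 100% = average MFI of all compound-treated wells on the plate with controls excluded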
# SR-BI uptake up: activators of SR-BI mediated HDL lipid uptake | CHO ldlA[mSR-BI] cells, DiI-HDL uptake fluorescence, 3 h; 100 = double the neutral-control signal | activation, % at 12.5 µM | actives 0.096% (n = 320,000);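 active = mean replicate activation of at least 60% and every replicate at or above 60%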;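 note: 0% = median plate neutral-control signal and 100% = twice that signal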
#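 Material: SR-BI-overexpressing, LDLR-lacking CHO cells | Dosing: Single compound concentration, delivered by pin transfer | Probe or stimulus: Labelled HDL, 10 µg/mL | Signal: Bottom-read cell fluorescence after medium removal, ex 550/em 595 nm | Schedule: 3 h, 37 °C | Evaluation: HDL uptake via cellular fluorescence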
# SR-BI HDL uptake: blocks mouse SR-BI lipid uptake from DiI-HDL | inhibition, % at 12.5 µM | ldlA[mSR-BI] CHO cells, DiI-HDL uptake fluorescence, 3 h | Q61009 | actives 0.96% (n = 320,000);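 active = mean replicate inhibition of at least 70% and a set share of replicates each scoring 70 or more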;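 note: 0% = median of neutral control wells and 100% = median of positive control wells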
# Target sequence (Q61009 whole entry, looked up): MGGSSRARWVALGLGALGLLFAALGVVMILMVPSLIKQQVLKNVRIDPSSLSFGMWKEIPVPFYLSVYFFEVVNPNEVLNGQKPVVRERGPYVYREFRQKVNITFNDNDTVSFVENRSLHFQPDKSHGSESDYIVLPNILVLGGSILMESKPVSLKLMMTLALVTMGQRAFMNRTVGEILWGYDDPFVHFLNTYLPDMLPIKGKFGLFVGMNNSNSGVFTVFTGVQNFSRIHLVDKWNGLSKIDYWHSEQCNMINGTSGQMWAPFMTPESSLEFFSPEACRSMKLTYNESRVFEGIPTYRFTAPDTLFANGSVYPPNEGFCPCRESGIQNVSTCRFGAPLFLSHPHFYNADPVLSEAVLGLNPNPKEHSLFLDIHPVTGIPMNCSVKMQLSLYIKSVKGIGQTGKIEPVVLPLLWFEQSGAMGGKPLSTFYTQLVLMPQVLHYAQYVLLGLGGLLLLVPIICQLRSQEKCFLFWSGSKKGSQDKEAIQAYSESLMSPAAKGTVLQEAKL
# SMARCA2 act conf: confirmation of SMARCA2 (BRM) function activators. MG213 cells, MMTV-luciferase with dexamethasone, luminescence, overnight; MG213 cells expressing E1A, Rb sequestered; DMSO wells 0%, reference activator 100%. actives 30% (n = 3,500). shares compounds with SMARCA2 activ. activation, % at 9.1 µM. AID 652260;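 active = activation above its plate's cutoff, the mean activation of tested wells plus 3 SD, cut at about 7.9% in these data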
# VP16 Luc act: counter-screen for SMARCA2 activators: GAL4-VP16 luciferase reporter activation; actives 41% (n = 3,500); activation, % at 9.1 µM; HEK293 GAL4-VP16 pG5luc reporter, luciferase luminescence; scaled: DMSO wells 0%, SAHA wells 100%; shares compounds with SMARCA2 activ; AID 686939;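 active = activation above the solvent-only control well mean plus 3 SD, averaged across control plates, cut at about 5.2% in these data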
# An asterisk follows results filed as active; i = inactive; . = no result shown.
SMILES,SMARCA2 activ,Hep lipid drop,AHR act,Yeast superoxide,SR-BI uptake up,SR-BI HDL uptake,SMARCA2 act conf,VP16 Luc act
COC(=O)C[C@@H]1CC[C@H]2[C@H](COc3ccc(NC(=O)Nc4cccc(C#N)c4)cc3C(=O)N2C)O1,-3,.,.,.,.,.,.,.
CS(=O)(=O)Nc1ccccc1C(=O)N1CCCC1,-2,-2,2,92,43,-43,.,.
CCC(CC)NC(=O)c1cc2c(C)nn(Cc3ccccc3Cl)c2s1,0,-29,4,99,-41,41,.,.
O=C(/C=C/c1ccc(Cl)cc1Cl)N1CCc2ccccc21,8.7*,1,29,92,-23,23,8.3*,8.6*
O=C(NC(=S)N1CCN(c2ccccn2)CC1)c1ccccc1,-2,1,-1,105,13,-13,.,.
CC1(O)C(c2ccccc2)=Nc2ccccc21 (stereo unspecified),9.5*,.,.,.,.,.,12*,13*
COC(=O)C1CN(CCO)CCS(=O)(=O)N1Cc1cccc(Cl)c1 (stereo unspecified),3,.,.,.,.,.,.,.
COC(=O)Cn1cnc2c(NC(=O)c3ccccc3)ncnc21,4,.,.,.,.,.,.,.
CC1(C(=O)NS(=O)(=O)Cc2ccccc2)CCN1C(=O)Cc1ccc(-c2ccccc2)cc1 (stereo unspecified),8.3*,.,.,.,.,.,-5,0
O=C(O)c1cc2c(cc1NC(=O)c1ccccc1C(F)(F)F)OCCCO2,-3,1,-2,111,12,-12,.,.
CN(CCC#N)C(=O)COC(=O)c1ccccc1C(=O)c1ccc(Cl)c([N+](=O)[O-])c1,9.5*,2,1,105,11,-11,-10,3
COc1ccccc1N=Nc1nc(-c2ccccc2)c(-c2ccccc2)[nH]1,0,-2,-2,114,-67,67,.,.
NS(=O)(=O)c1ccc(N/N=C/c2cn(-c3ccccc3)nc2-c2cccs2)cc1,9.6*,-4,37,85,-12,12,9.2*,5
O=C(Nc1ccc(F)cc1)c1ccc2[nH]c(=O)c(=O)[nH]c2c1,8.5*,37,12,114,3,-3,0,0
CN(CCCOC(=O)c1cc2ccccc2o1)C1CN(Cc2cn(Cc3ccccc3Cl)nn2)S(=O)(=O)C1 (stereo unspecified),0,.,.,.,.,.,.,.
C[C@H](CO)N1C[C@H](C)[C@@H](CN(C)C(=O)Nc2cccc(Oc3ccccn3)c2)OCc2cn(nn2)CCCC1=O,-2,.,.,.,.,.,.,.
COc1ccc(-n2nnnc2S(=O)(=O)Cc2ccc(C(=O)O)cc2)cc1,13*,-5,3,110,4,-4,15*,0
COC(=O)C1=C(C)N(Cc2ccc(C(F)(F)F)cc2)C(=NCc2ccccc2C(F)(F)F)NC1c1ccc(C(F)(F)F)cc1 (stereo unspecified),1,.,.,.,.,.,.,.
CN1CCN(C(=O)c2cc3cc(F)ccc3[nH]2)CC1,-1,-2,.,101,-14,14,.,.
Cc1cc(C)n2nc(C(=O)Nc3ccc4c(c3)OCO4)cc2n1,11*,1,-10,110,-1,1,18*,9.7*
CCOC1=C2[C@@H](CN(S(=O)(=O)c3ccc(C)cc3)[C@H]2c2cccc3ccccc23)[C@H]2C(=O)N(C3CCCCC3)C(=O)[C@H]2C1,10*,.,.,.,.,.,-2,-1
O=C(COC(=O)c1cc(Br)c(Br)s1)NCCC1=CCCCC1,9.3*,-1,-1,103,11,-11,-3,2
CCOc1ccc(N=C(/C(C(=O)C(=O)N2CCOCC2)=C(\O)c2ccccc2)c2ccccc2)cc1,9.2*,17,3,120,-2,2,7,6.1*
Cc1cccc(NC(=O)OC2CC3CC2[C@H]2CCCCN2C3)c1 (stereo partly specified),0,.,.,.,.,.,.,.
Nc1nc(N)c2sc3nc4c(cc3c2n1)CCC4,8.1*,-3,10,128,10,-10,11*,5.1*
SMILES,SMARCA2 activ,Hep lipid drop,AHR act,Yeast superoxide,SR-BI uptake up,SR-BI HDL uptake,SMARCA2 act conf,VP16 Luc act
O=c1[nH]c2ccc(S(=O)(=O)Nc3ccc(-c4nnc5n4CCCCC5)cc3)cc2o1,12*,.,5,111,28,-28,-2,1
O=C1CN(C(=O)c2cccc([N+](=O)[O-])c2)CC(=O)N1,-1,20,1,116,13,-13,.,.
COc1ccc(-c2cn3c(C)c(C(=O)N4CCCc5ccccc54)sc3n2)cc1,0,.,-8,108,-51,51,.,.
COc1ccc2noc3c2c1C(=O)c1ccccc1-3,16*,.,18,95,2,-2,8.4*,2
O=C(c1csc2c1CCCC2)N1CCN(c2ncccn2)CC1,.,-3,-2,85,27,-27,.,.
Cc1c(C(=O)Nc2ccc3c(c2)OCO3)oc2ccccc12,9.7*,.,76*,96,-19,19,0,11*
Cc1ccc(/C=C/C(=O)NC2CCCCCCC2)o1,8.0*,1,7,98,-2,2,20*,4
CCN(CC)CCn1c(=S)[nH]c2cc3c(cc2c1=O)OCO3,8.7*,.,10,95,6,-6,3,0
Cn1nc2c3ccccc3n(Cc3ccccc3)c2nc1=S,9.1*,13,7,102,-32,32,10*,4
COC(=O)c1cc2c(c3c4cc(OC)ccc4n(S(=O)(=O)c4ccc(OC)cc4)c13)C(=O)N(Cc1ccco1)C2,1,.,.,.,.,.,.,.
CC1(C(=O)NCCN2CCOCC2)C=CC2(CCCCC2)N1C(=O)c1ccccc1 (stereo unspecified),8.7*,3,2,85,12,-12,3,2
O=C(c1cccc(Br)c1)N1CCN(C(=O)c2cccc(Br)c2)CC1,8.8*,-5,-1,103,-28,28,1,-1
COc1ccc(-c2cnc3c(NC=O)cc(-c4ccc(F)cc4)cn23)cc1OC,15*,.,.,.,.,.,14*,6.3*
COc1ccc(Cn2cc(CN3[C@H](C)COc4cc(Br)ccc4S3(=O)=O)nn2)cc1,-7,.,.,.,.,.,.,.
O=Cc1cc(N=Nc2ccc(S(=O)(=O)O)cc2)ccc1O,-3,.,0,95,6,-6,.,.
O=C(NC1CCCCCC1)C1CCN(S(=O)(=O)N2CCC3(CC2)OCCO3)CC1,9.9*,.,-2,94,16,-16,-2,2
CCCCN1CC(COCc2ccccc2)Oc2cccc(Oc3ccc(F)cc3OC)c2S1(=O)=O (stereo unspecified),-3,.,.,.,.,.,.,.
Cc1ccc(S(=O)(=O)Nc2nc3ccccc3nc2NCc2ccco2)cc1,8.7*,-16,17,102,9,-9,22*,19*
CC(C)(C)OC(=O)COc1ccc(/C=N/NC(=O)CN2CCCCC2)cc1,14*,0,.,.,-13,13,5,5.3*
